Bioassay records as filed in PubChem BioAssay.
ABHD4 inh: ABHD4 inhibitors, primary screen, biochemical, fluorescence polarization, mouse | purified mABHD4, FP-Rh probe fluorescence polarization | inhibition, % at 8.92 µM | 0.54% of 370,000 active;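 active = inhibition exceeding the mean over every tested compound plus 3 SD, cut at about 30% in these data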;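 note: 0% = plate median of compound wells and 100% = S159A mutant with DMSO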
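Test system: mABHD4 protein | Buffer or medium: HEPES pH 7.0 buffer, 150 mM NaCl, 0.01% Pluronic F-127 | Probe or stimulus: FP-Rh fluorescent activity-based probe, added after compound pre-incubation | Timing: Pre-incubation 45 min, probe exposure 60 min, at 25 °C | Technique: Fluorescence polarization, excitation 525 nm, emission 598 nm, BODIPY TMR filters | Repeats: Single well per compound (singlicate)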
rCAG binder: binders of r(CAG) RNA repeats, primary screen, biochemical, fluorescence | r(CAG) RNA repeat, TO-PRO-1 dye displacement fluorescence | 1.3% of 370,000 active | inhibition, % at 3 µM;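 active = inhibition above the plate cutoff, the mean of all test compounds on that plate plus 3 SD, cut at about 35% in these data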;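 note: 0% = DMSO alone and 100% = 100 µM mitoxantrone as full dye displacement; higher means more dye released from RNA so lower well fluorescence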
PRMT1 FP inh: PRMT1 methyltransferase inhibitors, primary screen, biochemical, fluorescence polarization. recombinant PRMT1, activity-based probe fluorescence polarization. inhibition, % at 2.79 µM. 1.3% of 370,000 active;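 active = inhibition above about 21% made by adding two undisclosed values, limit read from the data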
TCR-CD3 inh: inhibitors of human TCR-CD3 interaction, primary screen, biochemical, fluorescence, TAMRA-labeled TCR probe | inhibition, % at 9.4 µM | 0.37% of 360,000 active | T-cell receptor (TCR); in the data active = inhibition above about 19%;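 note: recombinant mutant TCR 2C K166C tagged with TAMRA read by polarization; 0% = receptor in buffer alone and 100% = receptor with positive control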
SIAE primary: human SIAE inhibitors, primary screen, biochemical, fluorescence polarization, FP-Rh probe, 1536-well HTS; Sialate O-acetylesterase (Homo sapiens), Q9HAT2; AID 1053197, 2014; 0.69% of 370,000 active; SIAE FP-Rh probe binding; inhibition, % at 9.66 µM;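 active = inhibition above a cutoff: mean of compounds within the control limits plus 3 SD of those, cut at about 17% in these data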;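 note: 0% = plate median of compound wells and 100% = probe without SIAE protein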
HTRA1 inh: HTRA1 serine protease inhibitors, primary screen, biochemical, fluorescence polarization, HTS | recombinant HTRA1, FP-rhodamine activity-based probe | AID 504803, 2011 | inhibition, % at 5.96 µM | 0.5% of 340,000 active | Q92743; in the data active = inhibition above about 36%;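 note: 0% = enzyme with DMSO and 100% = wells lacking enzyme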
Target sequence (Q92743 whole entry, looked up): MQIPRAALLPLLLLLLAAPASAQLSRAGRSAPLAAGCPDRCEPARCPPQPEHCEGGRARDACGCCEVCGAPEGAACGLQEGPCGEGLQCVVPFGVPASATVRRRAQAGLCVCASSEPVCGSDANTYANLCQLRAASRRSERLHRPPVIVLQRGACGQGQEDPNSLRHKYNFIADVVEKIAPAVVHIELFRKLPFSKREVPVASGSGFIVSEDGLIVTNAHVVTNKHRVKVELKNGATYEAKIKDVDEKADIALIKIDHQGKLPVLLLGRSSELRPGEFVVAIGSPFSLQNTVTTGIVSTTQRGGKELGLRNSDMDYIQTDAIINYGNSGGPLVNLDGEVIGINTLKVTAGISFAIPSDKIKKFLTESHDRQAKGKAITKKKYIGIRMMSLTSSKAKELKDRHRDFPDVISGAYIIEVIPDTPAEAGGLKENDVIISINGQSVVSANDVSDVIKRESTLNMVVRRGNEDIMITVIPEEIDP
PRMT1 confirm: PRMT1 methyltransferase inhibitors, confirmation, biochemical, fluorescence polarization, triplicate; shares compounds with PRMT1 FP inh; AID 687036, 2013; inhibition, % at 2.79 µM; 42% of 3,300 active; recombinant His-PRMT1, activity-based probe fluorescence polarization;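 active = mean inhibition across replicates above the hit cutoff derived for the earlier primary screen, cut at about 22% in these data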
The depositor's hits bear a star; x = not tested or not shown. Compounds with a hit are over-represented: about 3.5% of the library has one in this group of screens.

SMILES	ABHD4 inh	rCAG binder	PRMT1 FP inh	TCR-CD3 inh	SIAE primary	HTRA1 inh	PRMT1 confirm
CN(C)c1ccc(N2C(=O)CC(Sc3ccccc3C(=O)O)C2=O)cc1 (stereo not drawn)	19.6	1.3	82.2*	-1.5	14.3	-2.8	42.7*
O=C1CSc2ccc(C(=O)N3CCCC(C(=O)N4CCCN(Cc5ccccc5)CC4)C3)cc2N1 (stereo not drawn)	-1.8	2.1	-7.3	x	10.7	x	x
CCn1c(C(=O)NCCCN2CCc3ccccc3C2)cc2sccc21	-2.2	-5.2	-0.2	-6.6	0.4	0.5	x
CC1(C)Cc2c(C#N)c(N3CCCC3)nc(-c3ccco3)c2CO1	7.3	29.5	26.6*	-0.2	0.1	-8.0	25.8*
CC1(C)CC(=O)C2=C(C1)OC(N)=C(C#N)[C@@H]2c1ccccc1[N+](=O)[O-]	-7.9	-10.0	43.6*	-4.7	-3.2	-0.3	0.3
O=C(O)CSC1CC(=O)N(c2ccc(F)cc2)C1=O (stereo not drawn)	-10.1	1.9	26.2*	-2.3	-3.8	-1.0	1.3
CCNC(=S)NNC(=O)CSc1nnc(-c2ccccc2)n1-c1ccc(Cl)cc1	2.5	11.9	-1.6	x	10.1	x	x
COc1ccc(Cn2cc(CN3[C@H](Cc4ccccc4)COc4cc(Br)ccc4S3(=O)=O)nn2)cc1	5.0	9.7	-0.3	x	5.3	x	x
COc1cc(OC)cc(C(=O)NNC(=O)c2ccc(S(=O)(=O)N(C)c3ccccc3OC)cc2)c1	0.3	1.2	1.2	-5.0	-0.8	-7.9	x
N#CC1=C(N)S[C@@H](C(=O)c2ccc(F)cc2)[C@@H]1c1cccs1	26.0	2.9	34.7*	-8.2	3.9	-16.9	0.6
COc1ccc(S[C@]2(C(=O)N3CCOCC3)CC(=O)N(C(=O)c3ccccc3)[C@@H]2c2ccc(OC)cc2)cc1	1.9	7.8	80.0*	x	7.5	x	77.3*
O=C(NCc1ccco1)c1ccc2c(c1)N(Cc1ccccc1)C(=O)CS2=O (stereo not drawn)	-2.2	2.6	13.7	0.6	-2.1	-4.2	x
Cc1ccc(S(=O)(=O)N2C(c3ccc(Cl)c(Cl)c3)CC=C(C(=O)O)C2c2cccc(Cl)c2)cc1 (stereo not drawn)	9.4	11.5	3.8	-5.5	-12.3	x	x
Cn1cnnc1SCc1ccc(-c2ccc(Br)cc2)o1	7.3	5.7	29.8*	-2.4	3.3	-11.4	2.8
Cc1c(Cc2ccccc2)sc(NC(=O)Cc2ccccc2)c1C(N)=O	-12.2	10.2	28.7*	-2.5	-0.9	-23.8	3.1
CC(C)N(CCC(=O)c1ccc2ccccc2c1)Cc1ccccc1	-7.3	1.2	54.3*	3.6	-12.6	-7.9	71.4*
COc1ccc(C(C(=O)N(C)C2CCCC2)N(Cc2ccc(F)cc2)C(=O)c2csc3ccc(Cl)cc23)cc1OC (stereo not drawn)	-10.1	8.6	2.0	x	-1.8	x	x
CC1(C)Cc2c(C#N)c(N)sc(=S)c2CO1	2.7	-7.1	46.1*	-4.7	-4.6	3.9	20.0
O=[N+]([O-])c1ccc(N/N=C/c2cccnc2)cc1	6.1	12.0	2.8	1.7	-6.6	0.7	x
COc1ccccc1Cc1c(-c2ccc(F)cc2)nc2c(C)cc(Br)cn12	-9.1	9.2	2.0	1.9	-8.0	x	x
O=C1c2ccccc2[C@@H]2Cc3csc[n+]3[C@H]12	7.9	4.7	85.3*	6.2	2.1	x	82.7*
O=C(Cc1csc(NC(=O)Nc2cccc(Cl)c2)n1)NCc1cccnc1	-5.9	33.3	-2.8	-3.4	-3.3	-12.9	x
COc1ccccc1N(C)S(=O)(=O)c1ccc(Cl)c(C(=O)N2CCC2)c1	0.3	-4.3	-4.0	4.2	-1.6	2.9	x
CCOC(=O)N1C(=O)C[C@](Sc2ccc(OC)cc2)(C(=O)N(C)C)[C@H]1c1ccc(OC)cc1	0.5	2.8	45.8*	x	2.4	x	36.5*
COc1ccc(S[C@]2(C(=O)N3CCN(C(C)=O)CC3)CC(=O)N(S(=O)(=O)c3ccc(F)cc3)[C@@H]2c2ccc(OC)cc2)cc1	11.4	9.2	43.1*	x	9.1	x	37.2*
SMILES	ABHD4 inh	rCAG binder	PRMT1 FP inh	TCR-CD3 inh	SIAE primary	HTRA1 inh	PRMT1 confirm
CC(=O)Nc1ccc(SCC(=O)N(CCC#N)c2ccc(C)cc2)cc1	-5.8	0.2	39.1*	-9.7	-7.6	-7.9	15.9
O=C(NC1CCCCN(Cc2cccc(C(F)(F)F)c2)C1=O)c1c(F)cccc1F (stereo not drawn)	1.9	-3.4	-1.4	x	3.4	x	x
COc1ccccc1C(=O)N1CCN(c2ccc(N3CCOCC3)nn2)CC1	6.3	-3.4	38.4*	-7.0	-2.5	7.3	-4.5
O=C1CCC(=O)N1c1ccc(CSc2nc3ccccc3[nH]2)cc1	-4.9	-0.1	33.1*	-4.1	-6.7	0.5	28.0*
Cc1[nH]n2c(=O)c3c(nc2c1-c1ccc(Cl)cc1)CCC3	x	x	x	x	x	1.7	x
O=C(CSC1CC(=O)N(c2ccc(C(=O)O)cc2)C1=O)Nc1ccc(Cl)cc1 (stereo not drawn)	4.8	6.6	38.5*	4.9	-4.9	8.5	33.9*
CC1(C)Cc2c(c(N3CCOCC3)nc3sc(C(=O)Nc4ccc(Cl)cc4)c(N)c23)CO1	-13.7	23.8	52.9*	-11.2	-4.2	-4.4	0.7
Cc1ccccc1NC(=O)OC1CCC12CCCCC2 (stereo not drawn)	2.6	-0.6	4.8	x	2.0	x	x
Cc1ccc(NC(=O)c2cc(N3C(=O)CCC3=O)ccc2N2CCOCC2)cc1	4.8	-0.2	1.9	-8.2	-0.6	-10.4	x
CCOC(=O)C1C[C@@H](O)C=CC1=O (stereo partly drawn)	0.0	x	2.4	x	5.5	x	x
O=C(c1cc(F)ccc1F)N1CCC(Oc2cccnc2)CC1	-0.4	0.6	-2.4	x	-8.9	x	x
CCOc1ccc(C(=O)NN2C(=O)C3C4C=CC(O4)C3C2=O)cc1 (stereo not drawn)	5.5	1.2	53.2*	-6.4	-2.8	3.0	6.3
CCOC(=O)[C@]12CCCC=C1N(CCCOC)C(=O)[C@@H]2CC(=O)N1CCCCC1	2.0	2.2	0.7	x	-2.6	x	x
O=C(O)/C(=C/c1ccco1)NC(=O)c1ccc(Br)o1	19.7	2.4	29.0*	-0.8	6.1	2.7	4.4
O=C(CCc1ccccc1)NN1C(=O)C2C3C=CC(O3)C2C1=O (stereo not drawn)	-0.2	-1.6	56.7*	-7.8	0.8	8.7	1.5
COc1cccc(/C=N/N2C(=O)CSC2=S)c1O	17.5	15.5	38.5*	10.2	-7.2	14.2	53.5*
C=CCN1C(=O)[C@@H](CC(=O)NCCC(C)C)[C@]2(C(=O)OCC)CCCCC/C=C/12	1.6	1.9	4.9	x	1.8	x	x
Cc1ccc(C(=O)NNC(=O)c2ccccc2)cc1S(=O)(=O)N1CCCCC1	1.5	3.0	-0.1	-2.6	6.2	-1.6	x
CC1(C(=O)NS(=O)(=O)c2ccccc2Cl)CCN1C(=O)C1(c2ccccc2)CC1 (stereo not drawn)	3.6	12.1	-1.7	-1.8	6.9	x	x
